# Published values of several laboratories.
# Lines come from different studies, so protocols differ.
# Target: Cytoplasmic tyrosine-protein kinase BMX (BMX, Homo sapiens, UniProt P51813)
# Residues used in one study (P51813 1-675): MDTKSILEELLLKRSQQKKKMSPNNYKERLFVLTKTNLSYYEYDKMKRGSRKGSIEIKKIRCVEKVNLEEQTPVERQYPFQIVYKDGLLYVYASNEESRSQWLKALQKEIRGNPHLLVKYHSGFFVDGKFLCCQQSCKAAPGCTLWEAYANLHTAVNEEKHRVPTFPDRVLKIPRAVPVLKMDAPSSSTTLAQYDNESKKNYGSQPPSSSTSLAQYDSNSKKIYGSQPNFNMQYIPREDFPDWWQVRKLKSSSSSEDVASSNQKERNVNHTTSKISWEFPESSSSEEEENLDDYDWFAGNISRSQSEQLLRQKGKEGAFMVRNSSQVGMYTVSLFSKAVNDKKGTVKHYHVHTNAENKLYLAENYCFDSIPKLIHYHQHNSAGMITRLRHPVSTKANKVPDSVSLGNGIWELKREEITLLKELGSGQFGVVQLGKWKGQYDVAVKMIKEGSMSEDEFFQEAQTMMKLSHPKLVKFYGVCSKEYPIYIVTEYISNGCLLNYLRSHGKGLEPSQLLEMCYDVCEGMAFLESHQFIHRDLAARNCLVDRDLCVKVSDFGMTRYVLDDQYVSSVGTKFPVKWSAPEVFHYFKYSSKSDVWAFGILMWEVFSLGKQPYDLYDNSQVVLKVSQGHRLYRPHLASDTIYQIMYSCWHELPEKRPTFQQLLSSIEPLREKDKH
SMILES,observed,method,concentration,remaining binding [%]
Cc1cc(-n2nc(Cc3cc(F)cc(C(F)(F)F)c3)nc2C)ccc1C(N)=O,cell-free assay,competition with immobilised ligand,1 µM,100
O=C(NCC1CCOCC1)c1n[nH]cc1NC(=O)c1c(F)cccc1F,binding,competition with immobilised ligand,1 µM,100
C=CC(=O)N1CCC(C(=O)NCC(=O)N2CCN(c3nc(-c4cnc(N)nc4C(F)F)nc(N4CCOCC4)n3)CC2)CC1,binding,competition with immobilised ligand,1 µM,99
C[C@@H](c1ccc(-n2cnc3c(N)ncnc32)cc1)N1CCc2nn(C)c(Cc3ccccc3)c2C1=O,binding,competition with immobilised ligand,0.1 µM,52
FC(F)(F)Oc1cccc(-c2cnc3ccc(-c4ccncc4)nn23)c1,cell-free assay,competition with immobilised ligand,5 µM,86
CN(CCCC(F)(F)F)c1nccc(-c2cnn3ncccc23)n1,binding,,1 µM,83
CC(=O)c1c(NS(C)(=O)=O)c2cc(-c3ccc(Cl)cc3)c(-c3ccc(Cl)cc3Cl)nc2n(C)c1=O,cell-free assay,competition with immobilised ligand,1 µM,100
O=C(c1ccc(Nc2nccc(-c3cc4ccccc4s3)n2)cc1)N1CCC(N2CCCC2)CC1,binding,competition with immobilised ligand,1 µM,91
O=C(O)[C@H]1[C@H](Cn2nnc3ccccc3c2=O)CC[C@@H]1C(=O)c1ccc(OCCC2CCOCC2)cc1,cell-free assay,competition with immobilised ligand,1 µM,92
COc1cnc(Nc2cccc(S(N)(=O)=O)c2)nc1N1CCN(c2ccccc2)CC1,binding,competition with immobilised ligand,1 µM,93
CCN1CCN(Cc2ccc(C(=O)Nc3ccc(C)c(Oc4ccc5c(c4)CC(=O)N5)c3)cc2C(F)(F)F)CC1,binding,competition with immobilised ligand,1 µM,88
C[C@H]1CCN(c2nccc(-c3cnn4ncccc34)n2)C1,binding,,1 µM,84
CCC(=N\O)/C(C)=C/c1ccc(F)cc1,cell-free assay,competition with immobilised ligand,1 µM,83
c1cnn2ncc(-c3ccnc(N4CCC45COC5)n3)c2c1,binding,,1 µM,90
C[C@@H](c1cccc(C#N)c1)n1cc(Cl)cc(C(N)=O)c1=N,cell-free assay,competition with immobilised ligand,1 µM,95
CC1CCCN1c1nccc(-c2cnn3ncccc23)n1 (stereo not drawn),binding,,1 µM,94
O=C(NCCCN1CCOCC1)c1ccc(Nc2ncc(Cl)c(-c3ccc(Cl)s3)n2)cc1,binding,competition with immobilised ligand,1 µM,89
N[C@@H]1CCN(c2nccc(-c3cnn4ncccc34)n2)C1,binding,,1 µM,97
Cc1cnc(Nc2ccc(C(=O)N3CCC(N4CCCC4)CC3)cc2)nc1-c1cc2ccccc2s1,binding,competition with immobilised ligand,1 µM,75
CN(C)c1nccc(-c2cnn3ncccc23)n1,binding,,1 µM,87
CO[C@@H](C)c1c(Nc2ccc([C@H](N(C)C(=O)C3CCS(=O)(=O)CC3)C(F)(F)F)cc2)cnc2cc(Cl)nn12,cell-free assay,competition with immobilised ligand,1 µM,99
